Assay results from ChEMBL document CHEMBL1649230, “Aryl rhodanines specifically inhibit staphylococcal and enterococcal biofilm formation” (Antimicrob Agents Chemother, 2009).
The source made the active and inactive calls. No cut-off for these calls is given here.

Test system: Staphylococcus aureus
Test: Antimicrobial activity against community acquired methicillin-resistant Staphylococcus aureus isolate 23542 assessed as inhibition of bacterial biofilm after 18 hrs by broth microdilution method
Type: functional
Outline: (§1)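 Biofilm MBIC on tissue culture-treated polystyrene 96-well plates. Twofold dilutions, 0.2 to 100 μM final, with 2% DMSO final. Inoculum was an overnight culture diluted 1:100 (~5 × 10^6 cells/well) in 0.5× TSB plus 1% glucose, grown 18 h at 37°C. Wells washed, heat-fixed 60°C 60 min, stained with 0.06% crystal violet, OD600 read. MBIC is the lowest concentration giving ≥80% inhibition versus untreated; geometric mean of ≥3 experiments.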

| SMILES | MBIC |
| --- | --- |
| CCOc1cc(/C=C2\SC(=S)N(c3ccc(F)cc3)C2=O)ccc1O | 31.5 µM |

Test system: Staphylococcus aureus
Test: Antimicrobial activity against Staphylococcus aureus ATCC 35556 assessed as inhibition of bacterial biofilm formation after 18 hrs by broth microdilution method in presence of 20 ug/ml fibrinogen
Type: functional
Outline: (§2)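 Polystyrene 96-well wells precoated with 100 μl fibronectin or fibrinogen (0–20 μg protein/ml) for 24 h at 4°C. Wells then washed with sterile water. The standard MBIC biofilm assay followed: 0.5× TSB with 1% glucose, 2% DMSO, 18 h at 37°C, crystal violet read at OD600.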

| SMILES | MBIC |
| --- | --- |
| C=CCOc1cc(/C=C2\SC(=S)N(c3ccc(F)cc3)C2=O)ccc1O | 3.125 µM |
| CCOc1cc(/C=C2\SC(=S)N(c3ccc(F)cc3)C2=O)ccc1O | 6.25 µM |

Test system: Staphylococcus epidermidis
Test: Antimicrobial activity against coagulase-negative Staphylococcus epidermidis isolate WTBF-45 assessed as inhibition of bacterial biofilm after 18 hrs by broth microdilution method
Type: functional
Outline: as §1

| SMILES | MBIC |
| --- | --- |
| C=CCOc1cc(/C=C2\SC(=S)N(c3ccc(F)cc3)C2=O)ccc1O | 25 µM |
| CCOc1cc(/C=C2\SC(=S)N(c3ccc(F)cc3)C2=O)ccc1O | 25 µM |

Test system: not listed separately
Test: Cytotoxicity against human HeLa cells after 3 days by MTT assay
Type: cell-based
Outline: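 HeLa cells were seeded at 4 × 10^3 per well with or without serial dilutions of compound in DMSO. Plates were incubated 3 days at 37°C in minimal essential medium with 10% calf serum, and viability was read by MTT. CC50 was the concentration that reduced MTT-to-formazan conversion by 50%.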

| SMILES | CC50 at 72 h |
| --- | --- |
| C=CCOc1cc(/C=C2\SC(=S)N(c3ccc(F)cc3)C2=O)ccc1O | 76.4 µM |
| CCOc1cc(/C=C2\SC(=S)N(c3ccc(F)cc3)C2=O)ccc1O | ≥ 100 µM |

Test system: Staphylococcus epidermidis
Test: Antimicrobial activity against coagulase-negative Staphylococcus epidermidis isolate WTBF-48 assessed as inhibition of bacterial biofilm after 18 hrs by broth microdilution method
Type: functional
Outline: (§3)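 Static biofilm in tissue culture-treated polystyrene 96-well plates in 0.5× TSB with 1% glucose. Overnight culture diluted 1:100 gives about 5 × 10^6 cells/well. Compound 2-fold series, final 0.2–100 μM, 2% DMSO. Incubated 18 h at 37°C. Washed, heat-fixed 60°C for 60 min, stained with 0.06% crystal violet, read at OD600. MBIC is the lowest concentration giving ≥80% inhibition versus untreated. Geometric mean of ≥3 independent experiments.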

| SMILES | MBIC |
| --- | --- |
| C=CCOc1cc(/C=C2\SC(=S)N(c3ccc(F)cc3)C2=O)ccc1O | 12.5 µM |
| CCOc1cc(/C=C2\SC(=S)N(c3ccc(F)cc3)C2=O)ccc1O | 25 µM |

Test system: Enterococcus faecium
Test: Antimicrobial activity against vancomycin-resistant Enterococcus faecium isolate 1401 assessed as inhibition of bacterial biofilm after 18 hrs by broth microdilution method
Type: functional
Outline: as §1

| SMILES | MBIC |
| --- | --- |
| C=CCOc1cc(/C=C2\SC(=S)N(c3ccc(F)cc3)C2=O)ccc1O | 79.4 µM |
| CCOc1cc(/C=C2\SC(=S)N(c3ccc(F)cc3)C2=O)ccc1O | 100 µM |

Test system: Enterococcus gallinarum
Test: Antimicrobial activity against vancomycin-resistant Enterococcus gallinarum isolate 2392 assessed as inhibition of bacterial biofilm after 18 hrs by broth microdilution method
Type: functional
Outline: as §1

| SMILES | MBIC |
| --- | --- |
| C=CCOc1cc(/C=C2\SC(=S)N(c3ccc(F)cc3)C2=O)ccc1O | >=100 uM |
| CCOc1cc(/C=C2\SC(=S)N(c3ccc(F)cc3)C2=O)ccc1O | 84.1 µM |

Test system: Staphylococcus aureus
Test: Antimicrobial activity against Staphylococcus aureus ATCC 35556 assessed as inhibition of bacterial biofilm formation after 18 hrs by broth microdilution method in presence of 1 ug/ml fibrinogen
Type: functional
Outline: as §2

| SMILES | MBIC |
| --- | --- |
| C=CCOc1cc(/C=C2\SC(=S)N(c3ccc(F)cc3)C2=O)ccc1O | 3.125 µM |
| CCOc1cc(/C=C2\SC(=S)N(c3ccc(F)cc3)C2=O)ccc1O | 3.125 µM |

Test system: Staphylococcus aureus
Test: Antimicrobial activity against community acquired methicillin-resistant Staphylococcus aureus isolate 22733 assessed as inhibition of bacterial biofilm after 18 hrs by broth microdilution method
Type: functional
Outline: as §1

| SMILES | MBIC |
| --- | --- |
| C=CCOc1cc(/C=C2\SC(=S)N(c3ccc(F)cc3)C2=O)ccc1O | 100 µM |
| CCOc1cc(/C=C2\SC(=S)N(c3ccc(F)cc3)C2=O)ccc1O | 50 µM |

Test system: Staphylococcus aureus
Test: Antimicrobial activity against community acquired methicillin-resistant Staphylococcus aureus isolate 33548 assessed as inhibition of bacterial biofilm after 18 hrs by broth microdilution method
Type: functional
Outline: as §1

| SMILES | MBIC |
| --- | --- |
| C=CCOc1cc(/C=C2\SC(=S)N(c3ccc(F)cc3)C2=O)ccc1O | 31.5 µM |

Test system: Staphylococcus aureus
Test: Antimicrobial activity against Staphylococcus aureus ATCC 35556 assessed as inhibition of bacterial biofilm formation after 18 hrs by broth microdilution method in presence of 10 ug/ml fibronectin
Type: functional
Outline: as §2

| SMILES | MBIC |
| --- | --- |
| C=CCOc1cc(/C=C2\SC(=S)N(c3ccc(F)cc3)C2=O)ccc1O | 3.125 µM |
| CCOc1cc(/C=C2\SC(=S)N(c3ccc(F)cc3)C2=O)ccc1O | 6.25 µM |

Test system: Staphylococcus aureus
Test: Antimicrobial activity against Staphylococcus aureus ATCC 35556 assessed as inhibition of primary adhesion of bacterial biofilm to polystyrene surface under static condition pretreated with compound MBIC for 30 mins measured after 30 mins by fluorescence emission using BaclLight Live Dead stain
Type: functional
Outline: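 PBS suspension of mid-log S. aureus ATCC 35556 exposed to compound in tubes for 30 min at 37°C. Cells centrifuged to remove free compound and resuspended in PBS at the original density. They were then placed on tissue culture-treated polystyrene for 30 min at 37°C. Wells washed, BacLight Live/Dead fluorescence read (ex 485, em 530 nm). Fraction adherent calculated versus untreated.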

| SMILES | inhibition (INH) |
| --- | --- |
| CCOc1cc(/C=C2\SC(=S)N(c3ccc(F)cc3)C2=O)ccc1O | >=80% |

Test system: Enterococcus faecium
Test: Antimicrobial activity against vancomycin-resistant Enterococcus faecium isolate EF1509 assessed as inhibition of bacterial biofilm after 18 hrs by broth microdilution method
Type: functional
Outline: as §1

| SMILES | MBIC |
| --- | --- |
| C=CCOc1cc(/C=C2\SC(=S)N(c3ccc(F)cc3)C2=O)ccc1O | 59.5 µM |
| CCOc1cc(/C=C2\SC(=S)N(c3ccc(F)cc3)C2=O)ccc1O | >=100 uM |

Test system: Staphylococcus epidermidis
Test: Antimicrobial activity against Staphylococcus epidermidis ATCC 35984 assessed as inhibition of bacterial biofilm after 18 hrs by broth microdilution method
Type: functional
Outline: as §3

| SMILES | MBIC |
| --- | --- |
| C=CCOc1cc(/C=C2\SC(=S)N(c3ccc(F)cc3)C2=O)ccc1O | 17.7 µM |
| CCOc1cc(/C=C2\SC(=S)N(c3ccc(F)cc3)C2=O)ccc1O | 17.7 µM |

Test system: Staphylococcus aureus
Test: Antimicrobial activity against community acquired community-acquired Staphylococcus aureus MW2 assessed as inhibition of bacterial biofilm after 18 hrs by broth microdilution method
Type: functional
Outline: as §1

| SMILES | MBIC |
| --- | --- |
| C=CCOc1cc(/C=C2\SC(=S)N(c3ccc(F)cc3)C2=O)ccc1O | 25 µM |
| CCOc1cc(/C=C2\SC(=S)N(c3ccc(F)cc3)C2=O)ccc1O | 42 µM |

Test system: Staphylococcus aureus
Test: Antimicrobial activity against hospital acquired methicillin-resistant Staphylococcus aureus isolate 58336 assessed as inhibition of bacterial biofilm after 18 hrs by broth microdilution method
Type: functional
Outline: as §1

| SMILES | MBIC |
| --- | --- |
| CCOc1cc(/C=C2\SC(=S)N(c3ccc(F)cc3)C2=O)ccc1O | 10.5 µM |

Test system: Staphylococcus epidermidis
Test: Antimicrobial activity against Staphylococcus epidermidis O-47 assessed as inhibition of bacterial biofilm after 18 hrs by broth microdilution method
Type: functional
Outline: as §3

| SMILES | MBIC |
| --- | --- |
| C=CCOc1cc(/C=C2\SC(=S)N(c3ccc(F)cc3)C2=O)ccc1O | 59.5 µM |
| CCOc1cc(/C=C2\SC(=S)N(c3ccc(F)cc3)C2=O)ccc1O | 50 µM |

Test system: Enterococcus faecalis
Test: Antimicrobial activity against Enterococcus faecalis ATCC 51575 on medical grade silicone disk assessed as inhibition of bacterial biofilm after 18 hrs by broth microdilution method
Type: functional

| SMILES | MBIC90 | MBIC |
| --- | --- | --- |
| C=CCOc1cc(/C=C2\SC(=S)N(c3ccc(F)cc3)C2=O)ccc1O | 100 µM | – |
| CCOc1cc(/C=C2\SC(=S)N(c3ccc(F)cc3)C2=O)ccc1O | – | 29.7 µM |

Test system: Staphylococcus aureus
Test: Antimicrobial activity against community acquired methicillin-resistant Staphylococcus aureus isolate 44081 assessed as inhibition of bacterial biofilm after 18 hrs by broth microdilution method
Type: functional
Outline: as §1

| SMILES | MBIC |
| --- | --- |
| C=CCOc1cc(/C=C2\SC(=S)N(c3ccc(F)cc3)C2=O)ccc1O | 39.7 µM |
| CCOc1cc(/C=C2\SC(=S)N(c3ccc(F)cc3)C2=O)ccc1O | 79.4 µM |

Test system: Staphylococcus aureus
Test: Antimicrobial activity against Staphylococcus aureus ATCC 35556 assessed as inhibition of bacterial biofilm formation after 18 hrs by broth microdilution method in presence of 2 ug/ml fibronectin
Type: functional
Outline: as §2

| SMILES | MBIC |
| --- | --- |
| C=CCOc1cc(/C=C2\SC(=S)N(c3ccc(F)cc3)C2=O)ccc1O | 3.125 µM |
| CCOc1cc(/C=C2\SC(=S)N(c3ccc(F)cc3)C2=O)ccc1O | 3.125 µM |

Test system: Staphylococcus aureus
Test: Antimicrobial activity against Staphylococcus aureus ATCC 35556 assessed as inhibition of bacterial biofilm formation after 18 hrs by broth microdilution method in presence of 1 ug/ml fibronectin
Type: functional
Outline: as §2

| SMILES | MBIC |
| --- | --- |
| C=CCOc1cc(/C=C2\SC(=S)N(c3ccc(F)cc3)C2=O)ccc1O | 3.125 µM |
| CCOc1cc(/C=C2\SC(=S)N(c3ccc(F)cc3)C2=O)ccc1O | 3.125 µM |

Test system: Staphylococcus aureus
Test: Antimicrobial activity against Staphylococcus aureus ATCC 35556 assessed as effect on protein synthesis at 30 ug/ml
Type: functional, organism-based

| SMILES | inhibition |
| --- | --- |
| CCOc1cc(/C=C2\SC(=S)N(c3ccc(F)cc3)C2=O)ccc1O | inactive |

Test system: Staphylococcus epidermidis
Test: Antimicrobial activity against Staphylococcus epidermidis 1457 assessed as inhibition of bacterial biofilm after 18 hrs by broth microdilution method
Type: functional
Outline: as §3

| SMILES | MBIC |
| --- | --- |
| C=CCOc1cc(/C=C2\SC(=S)N(c3ccc(F)cc3)C2=O)ccc1O | 29.7 µM |
| CCOc1cc(/C=C2\SC(=S)N(c3ccc(F)cc3)C2=O)ccc1O | 42 µM |

Test system: Staphylococcus aureus
Test: Antimicrobial activity against community acquired methicillin-susceptible Staphylococcus aureus assessed as inhibition of bacterial biofilm after 18 hrs by broth microdilution method
Type: functional
Outline: as §3

| SMILES | MBIC |
| --- | --- |
| C=CCOc1cc(/C=C2\SC(=S)N(c3ccc(F)cc3)C2=O)ccc1O | 10.5 µM |
| CCOc1cc(/C=C2\SC(=S)N(c3ccc(F)cc3)C2=O)ccc1O | 14.9 µM |

Test system: Staphylococcus aureus
Test: Antimicrobial activity against community acquired Staphylococcus aureus NCTC 8325 assessed as inhibition of bacterial biofilm after 18 hrs by broth microdilution method
Type: functional
Outline: as §3

| SMILES | MBIC |
| --- | --- |
| C=CCOc1cc(/C=C2\SC(=S)N(c3ccc(F)cc3)C2=O)ccc1O | 14.9 µM |
| CCOc1cc(/C=C2\SC(=S)N(c3ccc(F)cc3)C2=O)ccc1O | 25 µM |

Test system: Staphylococcus epidermidis
Test: Antimicrobial activity against coagulase-negative Staphylococcus epidermidis isolate WTBF-46 assessed as inhibition of bacterial biofilm after 18 hrs by broth microdilution method
Type: functional
Outline: as §3

| SMILES | MBIC |
| --- | --- |
| C=CCOc1cc(/C=C2\SC(=S)N(c3ccc(F)cc3)C2=O)ccc1O | 70.7 µM |
| CCOc1cc(/C=C2\SC(=S)N(c3ccc(F)cc3)C2=O)ccc1O | 50 µM |

Test system: Enterococcus faecalis
Test: Antimicrobial activity against vancomycin-resistant Enterococcus faecalis ATCC 51575 assessed as inhibition of bacterial biofilm after 18 hrs by broth microdilution method
Type: functional
Outline: as §1

| SMILES | MBIC |
| --- | --- |
| C=CCOc1cc(/C=C2\SC(=S)N(c3ccc(F)cc3)C2=O)ccc1O | 35.4 µM |
